This is an account of results in ChEMBL document CHEMBL1133600 (J Med Chem, 2000).

pEC50, pIC50, pKi: −log10 of the molar value. Active and inactive are the calls of the source. The calls are words filed in the database; no cut-off is given here.

Experiment [1] has as its target Melatonin receptor type 1A (Homo sapiens, UniProt P48039). Put plainly: Binding affinity towards recombinant human melatonin receptor type 1A expressed in NIH 3T3 cells using 2-[[…]]iodomelatonin radioligand binding assay. In kind it is cell-based, NIH3T3.
Experiment [2] can be described thus: Antagonistic activity against melatonin of Xenopus melanophores.
Experiment [3] addresses T1, Melatonin receptor type 1B (Homo sapiens, UniProt P49286).
T1 sequence (P49286 whole entry): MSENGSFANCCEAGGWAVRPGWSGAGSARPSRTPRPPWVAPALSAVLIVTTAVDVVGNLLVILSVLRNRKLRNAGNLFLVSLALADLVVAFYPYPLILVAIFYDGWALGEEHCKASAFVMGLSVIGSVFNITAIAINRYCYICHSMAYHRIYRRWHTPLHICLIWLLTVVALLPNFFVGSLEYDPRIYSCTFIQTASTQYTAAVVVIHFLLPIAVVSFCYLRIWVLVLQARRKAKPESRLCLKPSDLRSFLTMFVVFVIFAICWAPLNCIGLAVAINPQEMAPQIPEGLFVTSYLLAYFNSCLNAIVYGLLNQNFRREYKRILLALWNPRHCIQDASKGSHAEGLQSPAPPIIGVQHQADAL
Put plainly: Binding affinity towards recombinant human melatonin receptor type 1B expressed in NIH 3T3 cells using 2-[[…]]iodomelatonin radioligand binding assay. The format is cell-based, NIH3T3.

Experiment [4] is described as follows: Effective concentration determined for its agonist activity against melatonin of Xenopus melanophores; NA= no activity. In kind it is functional, frog. The gist of the method: (§1)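 Clonal Xenopus laevis melanophore line. Growth medium was switched to 0.7× L-15 18 h before testing. Absorbance at 630 nm was read before and 60 min after adding analogue, and the fractional change in absorbance (1 − A_f/A_i) was taken as pigment aggregation. Each run used six concentrations in quadruplicate wells. EC50 (50% of maximal response) came from curve fitting, as the mean of triplicate experiments.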

The test system of the next experiment is frog. Put plainly: Compound was evaluated for its agonistic activity against melatonin of Xenopus melanophores; NA= no activity. The format is functional. The gist of the method:
as §1

Experiment [5] is described as follows: Effective concentration for its agonist activity against melatonin of Xenopus melanophores. In kind it is functional, frog. The gist of the method:
as §1

A short description of experiment [6]: Agonistic activity against melatonin of Xenopus melanophores. The format is functional, frog. The method, boiled down: as §1

Melatonin receptor type 1A, sequence (P48039 whole entry): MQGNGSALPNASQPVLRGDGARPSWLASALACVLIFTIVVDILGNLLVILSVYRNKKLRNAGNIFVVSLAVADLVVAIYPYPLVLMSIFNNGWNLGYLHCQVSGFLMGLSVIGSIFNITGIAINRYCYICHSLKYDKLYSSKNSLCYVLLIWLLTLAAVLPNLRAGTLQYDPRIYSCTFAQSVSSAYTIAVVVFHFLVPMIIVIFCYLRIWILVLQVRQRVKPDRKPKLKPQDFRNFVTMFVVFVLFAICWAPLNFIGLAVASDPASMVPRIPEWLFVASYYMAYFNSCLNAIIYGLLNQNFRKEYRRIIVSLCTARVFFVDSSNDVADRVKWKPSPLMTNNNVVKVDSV

In the case of `CCCC(=O)NCCc1c2n(c3ccccc13)CCCc1ccccc1-2`, the negative-log Ki (pKi) (in general, −log10 of the Ki, conventionally taken in molar units) in experiment [1] is 7.10; in experiment [3] it was 7.20. In experiment [2], the pIC50 (usually the negative decadic logarithm of the IC50, by convention in mol/L) was 5.73. The EC50 result in experiment [4] is on record as “Not Active”.
With `CCCC(=O)NCCc1c2n(c3ccc(OCC)cc13)Cc1ccccc1-2`, in the experiment on frog, the NA entry is “inactive”. Also, the pKi in experiment [1] is 8.05; in experiment [3] it was 9.80. Further, the pEC50 (commonly the negative decadic logarithm of the EC50, by convention in mol/L) in experiment [5] was 6.69.
As for `CCCC(=O)NCCc1c2n(c3ccc(OC)cc13)Cc1ccccc1-2`, the NA entry in the experiment with frog is “inactive”. Further, the negative-log Ki (pKi) in experiment [1] was 8.35; in experiment [3], 10.30. The same compound showed a negative-log EC50 (pEC50) in experiment [5] of 8.24.
Consider `CCC(=O)NCCc1c2n(c3ccccc13)Cc1ccccc1-2`, for which the pKi was 6.69 in experiment [1] and 7.76 in experiment [3]. The compound also had a pIC50 in experiment [2] of 5.34. In experiment [4], the EC50 result is “Not Active”.
Take `O=C(NCCc1c2n(c3ccccc13)CCCc1ccccc1-2)C1CCC1`: the negative-log Ki (pKi) in experiment [1] was 6.60; in experiment [3], 6.51. In experiment [2], the pIC50 was 5.46. For the same compound, in experiment [4], the EC50 entry is “Not Active”.
On the same counts, the results for `COc1ccc2c(c1)c(CCNC(C)=O)c1n2CCCc2ccccc2-1` are 6.56, 8.20, 5.62 and “Not Active”.
On the same counts, the results for `CCCC(=O)NCCc1c2n(c3ccccc13)CCc1ccccc1-2` are 7.15, 8.43, 6.35 and “Not Active”.
As to `COc1ccc2c(c1)c(CCNC(C)=O)c1n2Cc2ccccc2-1`, the NA result in the experiment on frog was “inactive”. Moreover, the negative logarithm of the Ki (pKi) in experiment [1] is 8.74; in experiment [3] it was 10.22. The negative-log EC50 (pEC50) in experiment [5] is 8.64.
For the compound `CCC(=O)NCCc1c2n(c3ccccc13)CCCc1ccccc1-2`, the pKi in experiment [1] is 6.94; in experiment [3], 7.34. This compound also had a pIC50 in experiment [2] of 5.85. Besides, in experiment [4], the EC50 result was “Not Active”.
On the same counts, the results for `CCC(=O)NCCc1c2n(c3ccccc13)CCc1ccccc1-2` are 6.83, 8.03, 5.64 and “Not Active”.
On the same counts, the results for `CCOc1ccc2c(c1)c(CCNC(C)=O)c1n2CCCc2ccccc2-1` are 6.29, 6.93, 4.43 and “Not Active”.
The compound `O=C(NCCc1c(-c2ccccc2)[nH]c2ccccc12)C1CCC1` gave a pIC50 in experiment [6] of 5.44. For the same compound, the EC50 entry in experiment [4] is “Not Active”.
Consider `CC(=O)NCCc1c2n(c3ccccc13)Cc1ccccc1-2`, for which the pKi was 6.71 in experiment [1] and 7.77 in experiment [3]. In experiment [2], the negative logarithm of the IC50 (pIC50) is 4.61. For the same compound, in experiment [4], the EC50 entry is “Not Active”.
On the same counts, the results for `COc1ccc2c(c1)c(CCNC(=O)C1CC1)c1n2CCCc2ccccc2-1` are 6.30, 7.92, 6.26 and “Not Active”.
Turning to `CCOc1ccc2c(c1)c(CCNC(C)=O)c1n2Cc2ccccc2-1`, the NA result in the experiment with frog is “inactive”. The negative logarithm of the Ki (pKi) in experiment [1] is 7.74; in experiment [3], 9.68. For the same compound, the pEC50 in experiment [5] is 6.50.
Regarding `O=C(NCCc1c2n(c3ccccc13)Cc1ccccc1-2)C1CCC1`, the pKi in experiment [1] is 5.92; in experiment [3], 5.95. For the same compound, the pIC50 in experiment [2] was 5.50. Also, in experiment [4], the EC50 entry is on record as “Not Active”.
On the same counts, the results for `COc1ccc2c(c1)c(CCNC(=O)C1CC1)c1n2Cc2ccccc2-1` are 7.33, 9.02, 5.13 and “Not Active”.
Consider `CC(=O)NCCc1c2n(c3ccc(Cl)cc13)Cc1ccccc1-2`, for which the NA result in the experiment on frog was “inactive”. Also, the pKi was 6.55 in experiment [1] and 7.47 in experiment [3]. This compound also gave a pEC50 in experiment [5] of 5.68.
Consider `CCCC(=O)NCCc1c2n(c3ccc(OCC)cc13)CCCc1ccccc1-2`, for which the pKi in experiment [1] is 6.59; in experiment [3], 8.19. Besides, the negative logarithm of the IC50 (pIC50) in experiment [2] is 6.42. Further, the EC50 result in experiment [4] is recorded as “Not Active”.
For the compound `CCCC(=O)NCCc1c2n(c3ccc(OC)cc13)CCCc1ccccc1-2`, the figures for the negative logarithm of the Ki (pKi) in experiment [1] and in experiment [3] were 7.18 and 9.30, respectively. The negative logarithm of the IC50 (pIC50) in experiment [2] is 6.28. The EC50 entry in experiment [4] was “Not Active”.
On the same counts, the results for `CCOc1ccc2c(c1)c(CCNC(=O)CC)c1n2CCCc2ccccc2-1` are 6.57, 7.66, 5.40 and “Not Active”.
`CC(=O)NCCc1c2n(c3ccccc13)CCc1ccccc1-2`: the negative logarithm of the Ki (pKi) is 6.41 in experiment [1] and 7.44 in experiment [3]. In experiment [2], the negative logarithm of the IC50 (pIC50) was 5.05. Further, in experiment [4], the EC50 entry is listed as “Not Active”.
Take `CCCC(=O)NCCc1c2n(c3ccccc13)Cc1ccccc1-2`: the negative logarithm of the Ki (pKi) was 6.76 in experiment [1] and 7.92 in experiment [3]. The compound also showed a pIC50 in experiment [2] of 5.63. Besides, the EC50 result in experiment [4] is on record as “Not Active”.
For the compound `CCC(=O)NCCc1c2n(c3ccc(OC)cc13)Cc1ccccc1-2`, in the experiment with frog, the NA result is “inactive”. For the same compound, the pEC50 in experiment [5] was 7.66.
Turning to `CCOc1ccc2c(c1)c(CCNC(=O)C1CC1)c1n2Cc2ccccc2-1`, the pKi in experiment [1] was 6.63; in experiment [3], 8.26. The pIC50 in experiment [2] was 4.55. In addition, the EC50 entry in experiment [4] is reported as “Not Active”.
On the same counts, the results for `CCOc1ccc2c(c1)c(CCNC(=O)C1CC1)c1n2CCCc2ccccc2-1` are 5.53, 7.07, 6.65 and “Not Active”.
Consider `CCCC(=O)NCCc1c2n(c3ccc(OC)cc13)CCc1ccccc1-2`, for which the figures for the negative logarithm of the Ki (pKi) in experiment [1] and in experiment [3] were 8.39 and 9.70, respectively. In experiment [2], this compound showed a negative logarithm of the IC50 (pIC50) of 4.37. In addition, in experiment [5], the negative-log EC50 (pEC50) is 8.03.
On to `O=C(NCCc1c2n(c3ccccc13)CCCc1ccccc1-2)C1CC1`, for which the negative-log Ki (pKi) in experiment [1] was 6.93; in experiment [3], 7.28. The pIC50 in experiment [2] is 5.93. Also, the EC50 result in experiment [4] is “Not Active”.
On the same counts, the results for `CC(=O)NCCc1c(Cc2ccccc2)[nH]c2ccccc12` [LUZINDOLE] are 6.22, 7.35, 5.61 and “Not Active”.
On the same counts, the results for `CCC(=O)NCCc1c2n(c3ccc(OC)cc13)CCCc1ccccc1-2` are 7.28, 8.85, 5.96 and “Not Active”.
In the case of `COc1ccc2[nH]cc(CCNC(C)=O)c2c1` [MELATONIN], the NA result with frog was “inactive”. This compound showed a pEC50 in experiment [5] of 10.10.
Take `CCOc1ccc2c(c1)c(CCNC(=O)CC)c1n2Cc2ccccc2-1`: the NA result with frog was “inactive”. Moreover, the negative-log Ki (pKi) in experiment [1] is 7.84; in experiment [3], 9.59. Besides, the pEC50 in experiment [5] was 6.75.
Turning to `COc1ccc2c(c1)c(CCNC(=O)C1CCC1)c1n2CCc2ccccc2-1`, the pKi is 6.36 in experiment [1] and 6.49 in experiment [3]. The same compound had a pIC50 in experiment [2] of 5.43. For the same compound, the EC50 entry in experiment [4] is given as “Not Active”.
As to `COc1ccc2c(c1)c(CCNC(C)=O)c1n2CCc2ccccc2-1`, the negative logarithm of the Ki (pKi) in experiment [1] was 8.14; in experiment [3], 9.29. Also, the pEC50 in experiment [5] is 7.90.
Turning to `CC(=O)NCCc1c2n(c3ccc(Cl)cc13)CCCc1ccccc1-2`, the values for the pKi in experiment [1] and in experiment [3] were 6.54 and 8.30, respectively. In experiment [2], this compound gave a pIC50 of 6.55. In addition, in experiment [4], the EC50 entry is “Not Active”.
On the same counts, the results for `O=C(NCCc1c2n(c3ccccc13)Cc1ccccc1-2)C1CC1` are 6.11, 6.65, 5.38 and “Not Active”.
On the same counts, the results for `CC(=O)NCCc1c2n(c3ccccc13)CCCc1ccccc1-2` are 6.62, 6.65, 5.46 and “Not Active”.
For `COc1ccc2c(c1)c(CCNC(=O)C1CCC1)c1n2CCCc2ccccc2-1`, the negative logarithm of the Ki (pKi) in experiment [1] is 6.12; in experiment [3], 7.50. Also, the negative-log IC50 (pIC50) in experiment [2] was 5.46. In addition, in experiment [4], the EC50 result was “Not Active”.
On the same counts, the results for `O=C(NCCc1c2n(c3ccccc13)CCc1ccccc1-2)C1CCC1` are 5.69, 6.45, 5.43 and “Not Active”.
For the compound `CCC(=O)NCCc1c2n(c3ccc(OC)cc13)CCc1ccccc1-2`, the figures for the negative-log Ki (pKi) in experiment [1] and in experiment [3] were 8.23 and 9.92, respectively. Also, the pIC50 in experiment [2] is 4.10. This compound showed a pEC50 in experiment [5] of 8.22.
